# Activity calls are given as the source filed them. No cut-off for these calls is given here.
# Key:
# Mus musculus [1] = assay: (§1) Hepatoprotective activity against isoniazid-rifampicin induced liver injury in BALB/c mouse assessed as reduction AST level at 100 mg/kg, po bid for 3 days starting 30 mins prior isoniazid-rifampicin administration measured 24 hrs post-last dose of isoniazid-rifampicin relative to control; assay type: functional; design: scale not given: the % may be the effect or the level left
# Summary of the method: (§2)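 Serum AST and ALT measured with commercial kits in blood drawn 24 h after the last of three daily oral isoniazid (50 mg/kg) + rifampicin (100 mg/kg) doses. 6 male BALB/c mice per group, mean ± SEM, one-way ANOVA with Newman–Keuls test.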
# Mus musculus [2] = assay: Hepatoprotective activity against isoniazid-rifampicin induced liver injury in BALB/c mouse assessed as reduction ALT level at 100 mg/kg, po bid for 3 days starting 30 mins prior isoniazid-rifampicin administration measured 24 hrs post-last dose of isoniazid-rifampicin relative to control; assay type: functional; design: scale not given: the % may be the effect or the level left; summary of the method: as §2
# Mus musculus [3] = assay: (§3) Hepatoprotective activity against isoniazid-rifampicin induced liver injury in BALB/c mouse assessed as reversal of GSH depletion at 100 mg/kg, po bid for 3 days starting 30 mins prior isoniazid-rifampicin administration measured 24 hrs post-last dose of isoniazid-rifampicin relative to control; assay type: functional
# Summary of the method: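 Reduced glutathione assayed with DTNB. Liver homogenized 1:9 w/v in 0.9% saline, spun 3500g 20 min 4 °C. Supernatant deproteinized with 4% sulfosalicylic acid, spun again, then mixed with 0.1 M phosphate buffer and 0.01 M DTNB. Absorbance at 412 nm. 6 mice/group, mean ± SEM.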
# Mus musculus [4] = assay: as §3, with “increase in catalase activity” for “reversal of GSH”; assay type: functional
# Summary of the method: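 Liver homogenized 1:9 w/v in 0.9% saline and spun 3500g, 10 min, 4 °C. Supernatant in 50 mM PBS pH 7.0 with 20 mM H2O2 substrate. H2O2 decomposition followed continuously at 240 nm (Aebi method), expressed as mmol H2O2/min/mg protein. n = 6 mice, mean ± SEM.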
# Mus musculus [5] = assay: as §1, with “in hepatic myeloperoxidase activity” for “AST level”; assay type: functional; design: scale not given: the % may be the effect or the level left
# Summary of the method: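 Neutrophil recruitment estimated from hepatic myeloperoxidase activity (modified Paszcuk method), expressed as OD/mg tissue. Livers collected 24 h after the last oral isoniazid 50 mg/kg + rifampicin 100 mg/kg dose of a 3-day course. 6 male BALB/c mice/group, mean ± SEM.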
# Mus musculus [6] = assay: Hepatoprotective activity against isoniazid-rifampicin induced liver injury in BALB/c mouse assessed as reduction in hepatic lesion at 100 mg/kg, po bid for 3 days starting 30 mins prior isoniazid-rifampicin administration measured 24 hrs post-last dose of isoniazid-rifampicin relative to control; assay type: functional, organism-based; design: dose 100 mg/kg
# Summary of the method: (§4)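 Liver fixed in 10% formaldehyde and paraffin-embedded. 4 μm sections stained with hematoxylin and eosin, examined by light microscopy by a veterinary pathologist blinded to groups. Tissue taken 24 h after the last of 3 daily oral isoniazid (50 mg/kg) + rifampicin (100 mg/kg) doses.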
# Mus musculus [7] = assay: as §1, with “in fatty accumulation” for “AST level”; assay type: functional, organism-based; design: dose 100 mg/kg; summary of the method: as §4
# Mus musculus [8] = assay: as §1, with “prevention of liver statosis development” for “reduction AST level”; assay type: functional, organism-based; design: dose 100 mg/kg; summary of the method: as §4
# Mus musculus [9] = assay: Hepatoprotective activity against isoniazid-rifampicin induced liver injury in BALB/c mouse assessed as reduction in IL6 level at 100 mg/kg, po bid for 3 days starting 30 mins prior isoniazid-rifampicin administration measured 24 hrs post-last dose of isoniazid-rifampicin relative to control; assay type: functional, organism-based; design: dose 100 mg/kg
# Mus musculus [10] = assay: Hepatoprotective activity against isoniazid-rifampicin induced liver injury in BALB/c mouse assessed as reduction in MCP-1 level at 100 mg/kg, po bid for 3 days starting 30 mins prior isoniazid-rifampicin administration measured 24 hrs post-last dose of isoniazid-rifampicin relative to control; assay type: functional, organism-based; design: dose 100 mg/kg
# Mus musculus [11] = assay: as §1, with “restoration of SIRT1 mRNA” for “reduction AST”; assay type: functional, organism-based; design: dose 100 mg/kg
# Summary of the method: (§5)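 Livers taken 24 h after the last of three daily oral isoniazid 50 mg/kg + rifampicin 100 mg/kg doses (in 1% DMSO/saline). Hepatic mRNA measured by qPCR with mouse GAPDH probe as endogenous control, reactions in duplicate, relative expression by the 2ΔΔC method. n = 6 male BALB/c mice/group, mean ± SEM.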
# Mus musculus [12] = assay: (§6) Hepatoprotective activity against isoniazid-rifampicin induced liver injury in BALB/c mouse assessed as change in SIRT2 mRNA level at 100 mg/kg, po bid for 3 days starting 30 mins prior isoniazid-rifampicin administration measured 24 hrs post-last dose of isoniazid-rifampicin relative to control; assay type: functional, organism-based; design: dose 100 mg/kg; summary of the method: as §5
# Mus musculus [13] = assay: Hepatoprotective activity against isoniazid-rifampicin induced liver injury in BALB/c mouse assessed as change in SIRT3 mRNA level at 100 mg/kg, po bid for 3 days starting 30 mins prior isoniazid-rifampicin administration measured 24 hrs post-last dose of isoniazid-rifampicin relative to control; assay type: functional, organism-based; design: dose 100 mg/kg; summary of the method: as §5
# Mus musculus [14] = assay: Hepatoprotective activity against isoniazid-rifampicin induced liver injury in BALB/c mouse assessed as change in SIRT4 mRNA level at 100 mg/kg, po bid for 3 days starting 30 mins prior isoniazid-rifampicin administration measured 24 hrs post-last dose of isoniazid-rifampicin relative to control; assay type: functional, organism-based; design: dose 100 mg/kg; summary of the method: as §5
# Mus musculus [15] = assay: Hepatoprotective activity against isoniazid-rifampicin induced liver injury in BALB/c mouse assessed as change in SIRT5 mRNA level at 100 mg/kg, po bid for 3 days starting 30 mins prior isoniazid-rifampicin administration measured 24 hrs post-last dose of isoniazid-rifampicin relative to control; assay type: functional, organism-based; design: dose 100 mg/kg; summary of the method: as §5
# Mus musculus [16] = assay: Hepatoprotective activity against isoniazid-rifampicin induced liver injury in BALB/c mouse assessed as change in SIRT6 mRNA level at 100 mg/kg, po bid for 3 days starting 30 mins prior isoniazid-rifampicin administration measured 24 hrs post-last dose of isoniazid-rifampicin relative to control; assay type: functional, organism-based; design: dose 100 mg/kg; summary of the method: as §5
# Mus musculus [17] = assay: Hepatoprotective activity against isoniazid-rifampicin induced liver injury in BALB/c mouse assessed as change in SIRT7 mRNA level at 100 mg/kg, po bid for 3 days starting 30 mins prior isoniazid-rifampicin administration measured 24 hrs post-last dose of isoniazid-rifampicin relative to control; assay type: functional, organism-based; design: dose 100 mg/kg; summary of the method: as §5
# Mus musculus [18] = assay: as §1, with “in PPAR-gamma mRNA” for “AST”; assay type: functional, organism-based; design: dose 100 mg/kg; summary of the method: as §5
# Mus musculus [19] = assay: as §1, with “in PGC-1alpha mRNA” for “AST”; assay type: functional, organism-based; design: dose 100 mg/kg; summary of the method: as §5
# Mus musculus [20] = assay: as §6, with “effect on nicotinamide phosphoribosyltransferase” for “change in SIRT2”; assay type: functional, organism-based; design: dose 100 mg/kg; summary of the method: as §5
# Mus musculus [21] = assay: Hepatoprotective activity against isoniazid-rifampicin induced liver injury in BALB/c mouse assessed as effect on NAD+ concentration at 100 mg/kg, po bid for 3 days starting 30 mins prior isoniazid-rifampicin administration measured 24 hrs post-last dose of isoniazid-rifampicin relative to control; assay type: functional, organism-based; design: dose 100 mg/kg
# Summary of the method: (§7)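 Liver NAD+ and NADH quantified with a commercial colorimetric kit per manufacturer's instructions, reduced product read at 565 nm. Tissue collected 24 h after the final oral isoniazid (50 mg/kg) + rifampicin (100 mg/kg) dose of a 3-day course. 6 male BALB/c mice per group.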
# Mus musculus [22] = assay: Hepatoprotective activity against isoniazid-rifampicin induced liver injury in BALB/c mouse assessed as effect on NADH concentration at 100 mg/kg, po bid for 3 days starting 30 mins prior isoniazid-rifampicin administration measured 24 hrs post-last dose of isoniazid-rifampicin relative to control; assay type: functional, organism-based; design: dose 100 mg/kg; summary of the method: as §7
# Mus musculus [23] = assay: Hepatoprotective activity against isoniazid-rifampicin induced liver injury in BALB/c mouse assessed as reduction in TNFalpha level at 100 mg/kg, po bid for 3 days starting 30 mins prior isoniazid-rifampicin administration measured 24 hrs post-last dose of isoniazid-rifampicin relative to control; assay type: functional, organism-based; design: dose 100 mg/kg
# Summary of the method: (§8)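 Cytokines measured in homogenized liver tissue by flow cytometry (488 nm laser, high-throughput sampler). Tissue from male BALB/c mice 24 h after final oral isoniazid 50 mg/kg + rifampicin 100 mg/kg. n = 6/group, mean ± SEM, one-way ANOVA/Newman–Keuls.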
# Mus musculus [24] = assay: Hepatoprotective activity against isoniazid-rifampicin induced liver injury in BALB/c mouse assessed as reduction in IL-12p70 level at 100 mg/kg, po bid for 3 days starting 30 mins prior isoniazid-rifampicin administration measured 24 hrs post-last dose of isoniazid-rifampicin relative to control; assay type: functional, organism-based; design: dose 100 mg/kg; summary of the method: as §8
# Mus musculus [25] = assay: Hepatoprotective activity against isoniazid-rifampicin induced liver injury in BALB/c mouse assessed as reduction in IL-10 level at 100 mg/kg, po bid for 3 days starting 30 mins prior isoniazid-rifampicin administration measured 24 hrs post-last dose of isoniazid-rifampicin relative to control; assay type: functional, organism-based; design: dose 100 mg/kg; summary of the method: as §8
compound,measurement,setting,value
Oc1ccc(/C=C/c2cc(O)cc(O)c2)cc1 [RESVERATROL],Activity,Mus musculus [1],36%
same,Activity,Mus musculus [2],58%
same,Activity,Mus musculus [3],89%
same,Activity,Mus musculus [4],34%
same,Activity,Mus musculus [5],19%
same,Activity,Mus musculus [6],Active
same,Activity,Mus musculus [7],Active
same,Activity,Mus musculus [8],Active
same,Activity,Mus musculus [9],inactive
same,Activity,Mus musculus [10],inactive
same,Activity,Mus musculus [11],Active
same,Activity,Mus musculus [12],inactive
same,Activity,Mus musculus [13],inactive
same,Activity,Mus musculus [14],inactive
same,Activity,Mus musculus [15],inactive
same,Activity,Mus musculus [16],inactive
same,Activity,Mus musculus [17],inactive
same,Activity,Mus musculus [18],Active
same,Activity,Mus musculus [19],Active
same,Activity,Mus musculus [20],inactive
same,Activity,Mus musculus [21],inactive
same,Activity,Mus musculus [22],inactive
same,Activity,Mus musculus [23],Active
same,Activity,Mus musculus [24],Active
same,Activity,Mus musculus [25],Active
